Results reported in ChEMBL document CHEMBL3621045, “Structural Insights Lead to a Negamycin Analogue with Improved Antimicrobial Activity against Gram-Negative Pathogens” (ACS Med Chem Lett, 2015).
Converted amounts (≈) assume the structure as drawn.

Assays:
Escherichia coli [1] = assay: Inhibition of transcription-translation process in Escherichia coli; assay type: functional; settings: Escherichia coli
Acinetobacter baumannii = assay: Antibacterial activity against Acinetobacter baumannii ARC 3495; assay type: functional
Klebsiella pneumoniae = assay: Antibacterial activity against Klebsiella pneumoniae ATCC 700603; assay type: functional
Pseudomonas aeruginosa [2] = assay: Antibacterial activity against Pseudomonas aeruginosa PAO1; assay type: functional
Escherichia coli [3] = assay: microbe, parasite or virus in culture; settings: ATCC 25922
Pseudomonas aeruginosa [4] = assay: Antibacterial activity against mexABCDXY-deficient Pseudomonas aeruginosa PAO1; assay type: functional
Escherichia coli [5] = assay: microbe, parasite or virus in culture; settings: ATCC 25922; remark: listed apart in the source
Pseudomonas aeruginosa [6] = assay: Ratio of MIC for Pseudomonas aeruginosa PAO1 to MIC for mexABCDXY-deficient Pseudomonas aeruginosa PAO1; assay type: functional
Procedure, shortened: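 MICs in μg/mL were determined for P. aeruginosa PAO1 and its isogenic efflux-pump knockout strain. Analogues were tested up to their highest soluble concentrations. The value is the parent-strain MIC divided by the knockout-strain MIC.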

In the case of NC[C@H](O)C[C@@H](N)CC(=O)NNCC(=O)O, the IC50 (Escherichia coli [1]) is reported as 34 µM, the MIC (Acinetobacter baumannii) is reported as > 64 µg/mL and the MIC (Klebsiella pneumoniae) is reported as > 64 µg/mL. For the same compound, the MIC (Pseudomonas aeruginosa [2]) was > 64 µg/mL and the MIC (Escherichia coli [3]) was > 64 µg/mL.
COCCNC[C@H](O)C[C@@H](N)CC(=O)NN(C)CC(=O)O gave an IC50 (Escherichia coli [1]) of 5.3 µM, an MIC (Acinetobacter baumannii) of 256 µg/mL (≈ 836 µM) and an MIC (Klebsiella pneumoniae) of 128 µg/mL (≈ 418 µM). The MIC (Pseudomonas aeruginosa [2]) was > 256 µg/mL, the MIC (Pseudomonas aeruginosa [4]) was > 256 µg/mL and the MIC (Escherichia coli [3]) was > 256 µg/mL. It also gave an MIC (Escherichia coli [5]) of 128 µg/mL (≈ 418 µM).
For CN(CC(=O)O)NC(=O)C[C@H](N)C[C@H](F)CN, the IC50 (Escherichia coli [1]) was 26 µM, the MIC (Acinetobacter baumannii) was > 512 µg/mL and the MIC (Klebsiella pneumoniae) was > 512 µg/mL. For the same compound, the MIC (Pseudomonas aeruginosa [2]) was > 512 µg/mL and the MIC (Escherichia coli [3]) was > 512 µg/mL.
Compound CN(CC(=O)O)NC(=O)C[C@H](N)C[C@H](O)CN has an IC50 (Escherichia coli [1]) of 51 µM, an MIC (Acinetobacter baumannii) of 512 µg/mL (≈ 2060 µM) and an MIC (Klebsiella pneumoniae) of 1020 µg/mL (≈ 4120 µM). The MIC (Pseudomonas aeruginosa [2]) was > 1020 µg/mL and the MIC (Escherichia coli [3]) was 1020 µg/mL (≈ 4120 µM).
Work on CN(CC(=O)O)NC(=O)C[C@H](N)C[C@@H](O)CNCCCO yielded an IC50 (Escherichia coli [1]) of 11 µM, an MIC (Acinetobacter baumannii) of 256 µg/mL (≈ 836 µM) and an MIC (Klebsiella pneumoniae) of 512 µg/mL (≈ 1670 µM). The MIC (Pseudomonas aeruginosa [2]) was > 1020 µg/mL, the MIC (Pseudomonas aeruginosa [4]) was 1020 µg/mL (≈ 3340 µM) and the MIC (Escherichia coli [3]) was 512 µg/mL (≈ 1670 µM). For the same compound, the MIC (Escherichia coli [5]) was 128 µg/mL (≈ 418 µM).
In the case of CN(CC(=O)O)NC(=O)C[C@H](N)C[C@@H](O)[C@@H](N)CO, the IC50 (Escherichia coli [1]) is reported as 7.3 µM, the MIC (Acinetobacter baumannii) is reported as 128 µg/mL (≈ 460 µM) and the MIC (Klebsiella pneumoniae) is reported as > 128 µg/mL. For the same compound, the MIC (Pseudomonas aeruginosa [2]) was > 128 µg/mL and the MIC (Escherichia coli [3]) was > 128 µg/mL.
In the case of CN(C)[C@@H]1C(O)=C(C(N)=O)C(=O)[C@@]2(O)C(O)=C3C(=O)c4c(O)cccc4[C@@](C)(O)[C@H]3C[C@@H]12 [TETRACYCLINE], the IC50 (Escherichia coli [1]) is reported as 1.4 µM, the MIC (Acinetobacter baumannii) is reported as > 64 µg/mL and the MIC (Klebsiella pneumoniae) is reported as 16 µg/mL (≈ 36 µM). For the same compound, the MIC (Pseudomonas aeruginosa [2]) was 32 µg/mL (≈ 72 µM), the MIC (Pseudomonas aeruginosa [4]) was 0.25 µg/mL (≈ 0.563 µM) and the Ratio (Pseudomonas aeruginosa [6]) was 128. The MIC (Escherichia coli [3]) was 1 µg/mL (≈ 2.25 µM) and the MIC (Escherichia coli [5]) was 0.5 µg/mL (≈ 1.13 µM).
For CC(=O)NCCCNC[C@H](O)C[C@@H](N)CC(=O)NN(C)CC(=O)O, the IC50 (Escherichia coli [1]) was 19 µM, the MIC (Acinetobacter baumannii) was > 512 µg/mL and the MIC (Klebsiella pneumoniae) was > 512 µg/mL. The MIC (Pseudomonas aeruginosa [2]) was > 512 µg/mL, the MIC (Pseudomonas aeruginosa [4]) was > 512 µg/mL and the MIC (Escherichia coli [3]) was > 512 µg/mL. For the same compound, the MIC (Escherichia coli [5]) was > 512 µg/mL.
Compound CN(CC(=O)O)NC(=O)C[C@@H](N)C[C@H](O)CN has an IC50 (Escherichia coli [1]) of 12 µM, an MIC (Acinetobacter baumannii) of 128 µg/mL (≈ 516 µM) and an MIC (Klebsiella pneumoniae) of 256 µg/mL (≈ 1030 µM). It also gave an MIC (Pseudomonas aeruginosa [2]) of 256 µg/mL (≈ 1030 µM) and an MIC (Escherichia coli [3]) of 512 µg/mL (≈ 2060 µM).
For GENTAMICIN, the MIC (Acinetobacter baumannii) was > 64 µg/mL, the MIC (Klebsiella pneumoniae) was 8 µg/mL and the MIC (Pseudomonas aeruginosa [2]) was 1 µg/mL. For the same compound, the MIC (Pseudomonas aeruginosa [4]) was 0.13 µg/mL.
Work on CN(CC(=O)O)NC(=O)C[C@H](N)C[C@@H](O)CNCCO yielded an IC50 (Escherichia coli [1]) of 0.63 µM, an MIC (Acinetobacter baumannii) of 64 µg/mL (≈ 219 µM) and an MIC (Klebsiella pneumoniae) of 64 µg/mL (≈ 219 µM). For the same compound, the MIC (Pseudomonas aeruginosa [2]) was 512 µg/mL (≈ 1750 µM), the MIC (Pseudomonas aeruginosa [4]) was 128 µg/mL (≈ 438 µM) and the MIC (Escherichia coli [3]) was 64 µg/mL (≈ 219 µM). It also gave an MIC (Escherichia coli [5]) of 128 µg/mL (≈ 438 µM).
For NC[C@H](O)C[C@@H](N)CC(=O)NOCC(=O)O, the IC50 (Escherichia coli [1]) was > 100 µM, the MIC (Acinetobacter baumannii) was > 256 µg/mL and the MIC (Klebsiella pneumoniae) was > 256 µg/mL. The MIC (Pseudomonas aeruginosa [2]) was > 256 µg/mL and the MIC (Escherichia coli [3]) was > 256 µg/mL.
In the case of CN(CC(=O)O)NC(=O)C[C@H](N)C[C@@H](O)CNCc1ccccc1, the IC50 (Escherichia coli [1]) is reported as 1 µM, the MIC (Acinetobacter baumannii) is reported as > 256 µg/mL and the MIC (Klebsiella pneumoniae) is reported as 128 µg/mL (≈ 378 µM). For the same compound, the MIC (Pseudomonas aeruginosa [2]) was > 256 µg/mL and the MIC (Escherichia coli [3]) was 128 µg/mL (≈ 378 µM).
Work on CN(CC(=O)O)NC(=O)C[C@@H](N)C[C@@H](O)CN yielded an IC50 (Escherichia coli [1]) of 13 µM, an MIC (Acinetobacter baumannii) of 256 µg/mL (≈ 1030 µM) and an MIC (Klebsiella pneumoniae) of 256 µg/mL (≈ 1030 µM). The MIC (Pseudomonas aeruginosa [2]) was > 256 µg/mL and the MIC (Escherichia coli [3]) was > 256 µg/mL.
For CN(CC(=O)O)NC(=O)C[C@H](N)C[C@@H](O)CNCCN, the IC50 (Escherichia coli [1]) was 2.1 µM, the MIC (Acinetobacter baumannii) was 64 µg/mL (≈ 220 µM) and the MIC (Klebsiella pneumoniae) was 32 µg/mL (≈ 110 µM). It also gave an MIC (Pseudomonas aeruginosa [2]) of 128 µg/mL (≈ 439 µM), an MIC (Pseudomonas aeruginosa [4]) of 64 µg/mL (≈ 220 µM) and an MIC (Escherichia coli [3]) of 64 µg/mL (≈ 220 µM). For the same compound, the MIC (Escherichia coli [5]) was 64 µg/mL (≈ 220 µM).
With CN(CC(=O)O)NC(=O)C[C@H](N)[C@@H](O)[C@@H](O)CN the IC50 (Escherichia coli [1]) was 3.2 µM, the MIC (Acinetobacter baumannii) was 64 µg/mL (≈ 242 µM) and the MIC (Klebsiella pneumoniae) was > 64 µg/mL. For the same compound, the MIC (Pseudomonas aeruginosa [2]) was > 64 µg/mL and the MIC (Escherichia coli [3]) was > 64 µg/mL.
CN(CC(=O)O)NC(=O)C[C@H](N)C[C@@H](O)CNCCCNC(=N)N was tested, and the IC50 (Escherichia coli [1]) was 1.7 µM, the MIC (Acinetobacter baumannii) was 64 µg/mL (≈ 184 µM) and the MIC (Klebsiella pneumoniae) was 128 µg/mL (≈ 368 µM). For the same compound, the MIC (Pseudomonas aeruginosa [2]) was 512 µg/mL (≈ 1470 µM), the MIC (Pseudomonas aeruginosa [4]) was 256 µg/mL (≈ 737 µM) and the MIC (Escherichia coli [3]) was 512 µg/mL (≈ 1470 µM). The MIC (Escherichia coli [5]) was 256 µg/mL (≈ 737 µM).
In the case of CN(CC(=O)O)NC(=O)C[C@H](N)C[C@@H](O)CNC(CCN)c1ccccc1 (stereo partly drawn), the IC50 (Escherichia coli [1]) is reported as 2.3 µM, the MIC (Acinetobacter baumannii) is reported as > 256 µg/mL and the MIC (Klebsiella pneumoniae) is reported as 64 µg/mL (≈ 168 µM). For the same compound, the MIC (Pseudomonas aeruginosa [2]) was > 256 µg/mL, the MIC (Pseudomonas aeruginosa [4]) was 32 µg/mL (≈ 83.9 µM) and the MIC (Escherichia coli [3]) was 256 µg/mL (≈ 671 µM). It also gave an MIC (Escherichia coli [5]) of 128 µg/mL (≈ 336 µM).
CCNC[C@H](O)C[C@@H](N)CC(=O)NN(C)CC(=O)O was tested, and the IC50 (Escherichia coli [1]) was 0.5 µM, the MIC (Acinetobacter baumannii) was 64 µg/mL (≈ 232 µM) and the MIC (Klebsiella pneumoniae) was 64 µg/mL (≈ 232 µM). It also gave an MIC (Pseudomonas aeruginosa [2]) of 512 µg/mL (≈ 1850 µM) and an MIC (Escherichia coli [3]) of 64 µg/mL (≈ 232 µM).
With CN(CC(=O)O)NC(=O)C[C@H](N)C[C@@H](O)CNCCCN the IC50 (Escherichia coli [1]) was 0.34 µM, the MIC (Acinetobacter baumannii) was 4 µg/mL (≈ 13.1 µM) and the MIC (Klebsiella pneumoniae) was 4 µg/mL (≈ 13.1 µM). It also gave an MIC (Pseudomonas aeruginosa [2]) of 16 µg/mL (≈ 52.4 µM), an MIC (Pseudomonas aeruginosa [4]) of 8 µg/mL (≈ 26.2 µM) and an MIC (Escherichia coli [3]) of 8 µg/mL (≈ 26.2 µM). The MIC (Escherichia coli [5]) was 16 µg/mL (≈ 52.4 µM).
With CCN(CC(=O)O)NC(=O)C[C@H](N)C[C@@H](O)CN the IC50 (Escherichia coli [1]) was 7.4 µM, the MIC (Acinetobacter baumannii) was 256 µg/mL (≈ 976 µM) and the MIC (Klebsiella pneumoniae) was 128 µg/mL (≈ 488 µM). For the same compound, the MIC (Pseudomonas aeruginosa [2]) was 128 µg/mL (≈ 488 µM) and the MIC (Escherichia coli [3]) was 256 µg/mL (≈ 976 µM).
Work on CN(CC(=O)O)NC(=O)C[C@H](N)CCCN yielded an IC50 (Escherichia coli [1]) of 3.3 µM, an MIC (Acinetobacter baumannii) of 128 µg/mL (≈ 551 µM) and an MIC (Klebsiella pneumoniae) of 128 µg/mL (≈ 551 µM). The MIC (Pseudomonas aeruginosa [2]) was 128 µg/mL (≈ 551 µM) and the MIC (Escherichia coli [3]) was 128 µg/mL (≈ 551 µM).
